The list is not random: actives were taken first. Their share in the collection is about 2.1%.
CRFR2-BP ag: CRF-BP/CRF-R2 complex agonism; HEK293 CRF-R2/CRF-BP, calcium dye fluorescence (FLIPR); percent of saturating CRF peptide response; activation, % at 13.2 µM; 0.46% of 350,000 active;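 active = activation of at least 50%, plus an integration ratio under a set limit after plate pattern correction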;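 note: plate controls were neutral control wells without compound for no effect and CRF at EC100 for full effect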
IMP-1 inh: inhibitors of Pseudomonas aeruginosa IMP-1 metallo-beta-lactamase | purified IMP-1, nitrocefin hydrolysis, epi-absorbance fluorescence | inhibition, % at 5.6 µM | 0.45% of 290,000 active;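 active = inhibition above the mean plus 3 SD of all compounds in the same screening run, cut at about 4.5% in these data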;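 note: 0% = IMP-1 with DMSO and 100% = DMSO wells lacking enzyme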
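Material – recombinant IMP-1 enzyme, purified · Amount – IMP-1 0.2 nM before substrate addition · Medium – HEPES buffer pH 7.1 with ZnSO4 and Brij 35 · Timing – 25 °C, 15 min preincubation, 25 min reaction · Measured by – plate fluorescence quenching by hydrolysis product, ex 480/em 530 nm · Read-out – percent enzyme inhibition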
TRPML3 ag: activates the human TRPML3 channel. 0.29% of 220,000 active. activation, % at 3 µM. HEK293 TRPML3-YFP, Fluo-8 calcium fluorescence; 100% = the carbachol control signal;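 active = activation above its plate's cutoff, the mean activation of the plate's test wells plus 3 SD, cut at about 12% in these data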;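 note: 0% = DMSO only wells and 100% = carbachol wells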
Target sequence (Q8TDD5 whole entry, looked up): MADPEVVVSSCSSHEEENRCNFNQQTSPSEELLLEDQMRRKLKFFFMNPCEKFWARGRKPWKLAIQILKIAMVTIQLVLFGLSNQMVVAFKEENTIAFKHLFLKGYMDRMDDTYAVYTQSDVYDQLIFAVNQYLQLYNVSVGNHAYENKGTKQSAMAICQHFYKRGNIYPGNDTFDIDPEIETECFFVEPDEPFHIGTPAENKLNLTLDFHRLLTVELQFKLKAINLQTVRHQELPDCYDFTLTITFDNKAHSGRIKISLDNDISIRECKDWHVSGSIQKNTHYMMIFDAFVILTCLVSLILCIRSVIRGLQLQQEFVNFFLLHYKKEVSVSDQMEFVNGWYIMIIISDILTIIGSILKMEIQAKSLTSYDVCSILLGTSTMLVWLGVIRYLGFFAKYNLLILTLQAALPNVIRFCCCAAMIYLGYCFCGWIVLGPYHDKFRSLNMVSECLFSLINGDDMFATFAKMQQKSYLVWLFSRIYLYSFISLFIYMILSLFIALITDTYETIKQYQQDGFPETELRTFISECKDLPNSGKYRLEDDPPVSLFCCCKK
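Test system – HEK293 line with stable expression of human TRPML3-YFP channel · Control set – carbachol 87 µM final as high control (100%), DMSO as low control (0%) · Signal – Fluo-8 calcium dye fluorescence, ex 470-495, em 515-575 nm · Incubation – 1-h 37 °C dye load, 5-s basal, 120-s post-compound reads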
zfTRPN1 agonist: activates the zebrafish TRPN1 channel | AID 1424 | activation, % at 3 µM | 0.18% of 220,000 active | HEK293 zebrafish TRPN1-YFP, Fluo-8 calcium fluorescence; 100% = response to 87 µM carbachol;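 active = activation above its plate's cutoff, the mean activation of test wells on that plate plus 3 SD, cut at about 19% in these data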;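 note: 0% = DMSO alone and 100% = 87 µM carbachol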
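System: zebrafish TRPN1-YFP in HEK293 cells / Dosing: 3 µM single point / Timing: dye loading 1 h at 37 °C, then 30 min room temperature / Signal: Fluo-8 calcium fluorescence, excitation 470-495 nm, emission 515-575 nm / Read-out basis: percent activation from peak over basal fluorescence ratio, control-normalized / Control set: high carbachol 87 µM, low DMSO alone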
VIM-2 inhibitor: inhibitors of Pseudomonas aeruginosa VIM-2 metallo-beta-lactamase; purified VIM-2, nitrocefin hydrolysis, epi-absorbance fluorescence; inhibition, % at 5.6 µM; 0.89% of 290,000 active;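 active = inhibition above the mean of all tested compounds plus 3 SD, cutoff set per screening run, cut at about 7.5% in these data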;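 note: red hydrolysis product quenches plate fluorescence so inhibitors raise well fluorescence; 0% = enzyme with DMSO and 100% = DMSO without enzyme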
CRFBP-R2 block: blocks CRF-induced signaling of the CRF-BP/CRF-R2 complex | HEK293 CRF-R2/CRF-BP, CRF-induced calcium fluorescence | inhibition, % at 11.8 µM | 0.59% of 350,000 active | AID 588475;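 active = inhibition of the ligand-induced calcium signal above about 50% at the single tested concentration, limit read from the data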
The depositor's hits bear a star; / = no result shown.

SMILES | CRFR2-BP ag | IMP-1 inh | TRPML3 ag | zfTRPN1 agonist | VIM-2 inhibitor | CRFBP-R2 block
O=C1CC2(CCCC2)C(=O)N1CN1CCN(S(=O)(=O)c2ccc(Cl)c(Cl)c2)CC1 | 0 | / | / | / | / | 2
N#CC1=C(S)N(c2ccccc2)C(c2ccc(-c3cccc(Cl)c3)o2)NC1=O (centres undefined) | 0 | 7.5* | 0 | 3 | -4 | -24
COc1ccc(OC)c(N2CC(O)=C(c3nc4ccccc4s3)C2=N)c1 | 0 | 4.5* | 0 | 0 | -3 | -13
NS(=O)(=O)c1ccc(CCNC(=O)COC(=O)CCc2c[nH]c3ccccc23)cc1 | 76* | / | / | / | / | -39
COc1ccccc1N1C(=O)C2C(C(=O)c3ccccc3)=NN(c3ccc(C)cc3)C2C1=O (centres undefined) | 91* | -4 | 1 | 3 | -1 | -65
COc1ccc(NS(=O)(=O)c2ccc3c(c2)[C@H]2C=CC[C@H]2[C@@H](c2ccc(C(=O)O)cc2)N3)cc1 | -1 | 22* | / | / | 2 | 13
COc1cccc(CSc2nnc(C(F)(F)F)n2Cc2ccc(F)cc2)c1 | -2 | -1 | -1 | -1 | 1 | 64*
CN1CCN(c2ccc(S(=O)(=O)N3CCOCC3)cc2NC(=O)C2CCCCC2)CC1 | 1 | / | / | / | / | 7
CCN(CC)c1ccc2c(c1)oc(=O)c1c(Cl)cc(=O)oc12 | 223* | 0 | 1 | 0 | 0 | -203
Cc1cc(C)cc(NC(=O)CN(c2ccc(F)cc2)S(C)(=O)=O)c1 | -3 | 7.4* | -1 | -1 | -3 | 11
Nc1ccccc1Oc1c(F)c(F)c(Oc2ccccc2N)c(F)c1F | -3 | -4 | -1 | -2 | 0 | 67*
CC(=O)N1C[C@H]2CON(C)[C@H]2C[C@H]1c1ccc(-c2ccc(C#N)cc2)cc1 | 1 | / | / | / | / | -17
CNC(=O)c1sc(N2N=C3/C(=C/c4ccccc4)CCCC3C2c2ccccc2)nc1C (centres undefined) | 64* | -3 | 0 | 2 | -4 | -56
Cc1c(C)c2ccc(OCC(=O)NCCN3CCOCC3)cc2oc1=O | 0 | -3 | / | / | 1 | 3
Cc1cc2nc3s/c(=C/c4ccc(-c5ccccc5C(=O)O)o4)c(=O)n3c2cc1C | 141* | 0 | / | / | 3 | -101
CC1=NNC(=O)/C1=C\c1cn(-c2ccccc2)nc1-c1cccs1 | 80* | -2 | 2 | 3 | -6 | -57
CN1CCN(c2ccccc2NC(=O)c2ccc(N3CCCCC3)c([N+](=O)[O-])c2)CC1 | 0 | 0 | 1 | 0 | -1 | -24
O=C(COc1cccc(Cl)c1)N/N=C\c1cc2ccccc2nc1Cl | -2 | -2 | 1 | 1 | -3 | -18
CCOc1ccc(CNC(=S)Nc2ccccc2)cc1Cl | -2 | 6.3* | / | / | -1 | 23
O=C(NCc1ccc(Cl)cc1)N1CCN(C(=O)c2ccccc2)CC1 | 0 | / | / | / | / | 4
COc1ccc(C(=O)NCCS(=O)(=O)N(C)C2CCCCC2)cc1 | 37 | / | / | / | / | 51*
Cc1cc(-c2ccc(N3CCOCC3)cc2)nc2ccccc12 | 58* | -2 | 2 | 1 | -3 | -40
COc1ccc(-c2nnnn2-c2ccc(F)cc2F)cc1 | 0 | -2 | 0 | -1 | -2 | 6
Cc1ccc(S(=O)(=O)N(Cc2ccccc2)c2ccccc2C(=O)NCc2ccco2)cc1 | 11 | -2 | 0 | -1 | -1 | 71*
O=C(O)c1ccc(-c2noc(-c3ccccc3C(F)(F)F)n2)cc1 | 2 | / | / | / | / | -8
SMILES | CRFR2-BP ag | IMP-1 inh | TRPML3 ag | zfTRPN1 agonist | VIM-2 inhibitor | CRFBP-R2 block
Cc1sc2nc(CN(Cc3cccs3)C(=O)NC3CCCCC3)[nH]c(=O)c2c1C | 0 | -7 | -1 | -4 | -2 | 52*
C=C1CCC[C@]2(C)C[C@H]3OC(=O)C(CNC(CC)CO)[C@H]3CC12 (some centres undefined) | 2 | -1 | / | / | 1 | -3
Cc1nn(C)cc1C(C(=O)NC1CCCCC1)N(C(=O)Cc1cccs1)c1ccc(Cl)cc1 (centres undefined) | 58* | -4 | 1 | 1 | -3 | -56
CCOC(=O)C(C)(C)N(Cc1ccc(C)cc1)S(=O)(=O)c1ccc(Cl)c([N+](=O)[O-])c1 | -1 | 2 | 0 | 0 | 1 | 67*
Cc1c(N2C(=O)c3ccccc3C2=O)c(=O)n(-c2ccccc2)n1C | -2 | -2 | 0 | 2 | -2 | -2
CCc1cc(Cn2nc(-c3ccccc3)cc2C(=O)NCc2ccccc2OC)on1 | 3 | / | / | / | / | 2
CC(c1ccccc1)N1C(=O)c2ccc(C(=O)Nc3ccc(Br)cc3C(=O)O)cc2C1=O (centres undefined) | 0 | 1 | / | / | 1 | 59*
O=C(CNC(=O)c1ccc(N2C(=O)c3ccccc3C2=O)cc1)OCC(=O)c1ccc(Cl)cc1 | -2 | -3 | 1 | 2 | -3 | 1
O=C(COc1ccccc1)NNC(=S)NC(=O)c1ccc(Cl)cc1Cl | 69* | 0 | 1 | 0 | -5 | -17
CC(=O)C[C@H](O)CC(=O)[C@H]1OC(=O)[C@@H](C)CCCCc2ccccc21 | 0 | / | / | / | / | -16
CCN(CC)CCOc1nc(C)nc2c1oc1ccccc12 | -1 | -3 | 1 | 1 | 8.6* | 17
CC1=NN(S(=O)(=O)c2ccc(Cl)cc2Cl)C(=O)c2ccccc2O1 | 1 | -3 | 0 | -1 | -2 | -9
CCOC(=O)c1cnc(-n2nc(C)cc2C)nc1Nc1ccc(C)cc1 | 2 | -3 | 1 | 0 | 1 | -9
Cc1ccc(S(=O)(=O)/N=C2/NC(=O)/C(=C\c3ccccc3)S2)cc1 | -1 | / | / | / | / | 15
O=C(CSc1nnc(C2CC2)n1Cc1ccccc1)c1ccc(S(=O)(=O)N2CCOCC2)cc1 | 0 | -3 | 0 | -1 | 23* | -6
COC(=O)C[C@@H]1C[C@@H]2c3cc(NS(=O)(=O)c4ccc(F)cc4)ccc3O[C@@H]2[C@H](CO)O1 | 0 | / | / | / | / | -14
Cc1cc(C)nc(/N=C(\N)Nc2ccc(S(=O)(=O)O)cc2)n1 | -1 | -2 | 1 | 1 | 0 | 1
CC(C)N(CCn1c(=S)[nH]c2ccccc2c1=O)C(C)C | 50* | -2 | 1 | 0 | -3 | 5
CCCCNC(=O)CSc1cc(=O)n(C)c2ccccc12 | 1 | 6.1* | 0 | 0 | 0 | 9
COc1ccccc1CCC(=O)Nc1ccc(S(=O)(=O)Nc2ncccn2)cc1 | 2 | / | / | / | / | -1
CNS(=O)(=O)c1ccc(CNC[C@H]2O[C@@H](n3cnc(C(N)=O)n3)[C@H](O)[C@@H]2O)cc1 | 0 | / | / | / | / | -13
O=C(NCCCO)C(=O)c1c(-c2ccccc2)cc2ccccn12 | -1 | -1 | -1 | 1 | -5 | 1
COC(=O)c1ccc(NC(=O)C2CC3CCC2C3)cc1 (centres undefined) | 0 | / | / | / | / | -5
CCOc1ccccc1NC(=S)NCc1ccccc1 | -1 | -2 | / | / | -1 | -9
COc1ccccc1Nc1c2c(nc3ccc(N)cc13)CCCC2 | -3 | -4 | 0 | 1 | 8.7* | -22
C[C@H](CO)N1C[C@H](C)[C@@H](CN(C)C(=O)C2CC2)OCc2cnnn2CCCC1=O | 0 | / | / | / | / | -16
COc1cc2c(cc1OC)-c1cc(Nc3ccc(C(=O)O)cc3)nc(=O)n1CC2 | 0 | -4 | / | / | -2 | 117*
CN(C)c1ccc(O)c2c1CC1CC3C(N(C)C)C(=O)C(C(N)=O)=C(O)[C@@]3(O)C(=O)C1=C2O (some centres undefined) | 0 | / | / | / | / | 0

Bioassay records (PubChem)
